Measured values as given in ChEMBL document CHEMBL4732107, “Synthesis and anticancer activity evaluation of naphthalene-substituted triazole spirodienones” (Eur J Med Chem, 2021).
Calls of active or inactive are those of the source. The calls are words filed in the database; no cut-off is given here.

What was measured:
HeLa = experiment: Antiproliferative activity against human HeLa cells assessed as reduction in cell viability measured after 5 days by beckman coulter counting method; type: functional, cell-based; settings: 120 h
MDA-MB-231 [1] = experiment: Antiproliferative activity against human MDA-MB-231 cells assessed as reduction in cell viability measured after 5 days by beckman coulter counting method; type: functional, cell-based; settings: MDA-MB-231, 120 h
A549 = experiment: Antiproliferative activity against human A549 cells assessed as reduction in cell viability measured after 5 days by beckman coulter counting method; type: functional, cell-based; settings: A549, 120 h
Outline: (§1)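 Cells kept in DMEM with 10% FBS, 4 mM glutamine, 1 mM sodium pyruvate, penicillin/streptomycin and amphotericin, at 37 °C in 5% CO2. Seeded at 20,000 per well, then exposed to 5 concentrations for 5 days, with DMSO as vehicle. Viable cells counted on a cell viability analyzer. Viability expressed as treated/vehicle count, and IC50 taken from dose-response curves.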

MDA-MB-231 [2] = experiment: Cell cycle arrest in human MDA-MB-231 cells assessed as accumulation at S phase at 1 uM measured after 24 hrs by propidium iodide staining based flow cytometry (reference value: 19.84%); type: functional
MDA-MB-231 [3] = experiment: Cell cycle arrest in human MDA-MB-231 cells assessed as accumulation at G1 phase at 1 uM measured after 24 hrs by propidium iodide staining based flow cytometry (reference value: 74.39%); type: functional
MDA-MB-231 [4] = experiment: Induction of apoptosis in human MDA-MB-231 cells assessed as late apoptotic cells at 1 uM measured after 24 hrs by annexin V-FITC/propidium iodide staining based flow cytometry (reference value: 2.84%); type: functional
MDA-MB-231 [5] = experiment: Cell cycle arrest in human MDA-MB-231 cells assessed as accumulation at G2 phase at 1 uM measured after 24 hrs by propidium iodide staining based flow cytometry (reference value: 5.77%); type: functional
Outline: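 MDA-MB-231 cells were seeded at 5 × 10^5 cells/mL and treated for 24 h. They were then trypsinized and washed twice in cold PBS. Cells were resuspended in PBS, stained with PI for 15 min at room temperature in the dark, and analyzed by flow cytometry.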

MDA-MB-231 [6] = experiment: Induction of apoptosis in human MDA-MB-231 cells assessed as viable cells at 1 uM measured after 24 hrs by annexin V-FITC/propidium iodide staining based flow cytometry (reference value: 90.9%); type: functional; settings: read-out: Activity
MDA-MB-231 [7] = experiment: Induction of apoptosis in human MDA-MB-231 cells assessed as necrotic cells at 1 uM measured after 24 hrs by annexin V-FITC/propidium iodide staining based flow cytometry (reference value: 4.74%); type: functional
MDA-MB-231 [8] = experiment: Induction of apoptosis in human MDA-MB-231 cells assessed as early apoptotic cells at 1 uM measured after 24 hrs by annexin V-FITC/propidium iodide staining based flow cytometry (reference value: 1.49%); type: functional
[9] = Toxicity in mouse implanted with mouse 4T1 cells assessed as change in body weight at 1 mg/kg, ip administered daily for 12 days measured daily during compound dosing; type: organism-based; settings: in vivo, 288 h, time 12 day
Outline: (§2)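 Mice bearing orthotopic 4T1 tumors were randomized into 4 groups (n = 6) once tumors reached about 100 mm2. Groups received vehicle, test compound at 1 or 2 mg/kg, or doxorubicin at 1 mg/kg, given i.p. every day. Body weight and tumor volume were recorded daily. Tumors were excised and weighed at the end, and inhibition was calculated against the saline control.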

4T1 [10] = experiment: Antitumor activity against mouse 4T1 cells implanted in mouse assessed as tumor growth inhibition at 1 mg/kg, ip administered daily for 12 days relative to control; type: functional; settings: 4T1, ip, 288 h, time 12 day, read-out: TGI; outline: as §2
4T1 [11] = experiment: Antitumor activity against mouse 4T1 cells implanted in mouse assessed as reduction in tumor weight at 1 mg/kg, ip administered daily for 12 days; type: functional, organism-based; settings: time 12.0 day; outline: as §2
MCF7 = experiment: Antiproliferative activity against human MCF7 cells assessed as reduction in cell viability measured after 5 days by beckman coulter counting method; type: functional, cell-based; settings: MCF7, 120 h; outline: as §1

| Compound | IC50 (HeLa) | IC50 (MDA-MB-231 [1]) | IC50 (A549) | other results |
| --- | --- | --- | --- | --- |
| Cc1ccc(-n2nc(-c3ccc4ccccc4c3)nc2N2C(=O)C(C)OC23C=CC(=O)C=C3)cc1 (stereo not given) | 530 nM | 100 nM | 1210 nM | – |
| CC1CN(c2nc(-c3ccc4ccccc4c3)nn2-c2ccccc2)C2(C=CC(=O)C=C2)O1 (stereo not given) | 260 nM | 130 nM | 320 nM | – |
| O=C1C=CC2(C=C1)OCC(=O)N2c1nc(-c2ccc3ncccc3c2)nn1-c1ccccc1 | 110 nM | 50 nM | 170 nM | – |
| O=C1C=CC2(C=C1)OCC(=O)N2c1nc(-c2ccc3c(c2)OCCO3)nn1-c1ccccc1 | 70 nM | 100 nM | 170 nM | – |
| COc1ccc(/C=C\c2cc(OC)c(OC)c(OC)c2)cc1O [COMBRETASTATIN A4] | – | – | – | Activity (MDA-MB-231 [2]): 27.34%; Activity (MDA-MB-231 [3]): 54.49%; Activity (MDA-MB-231 [4]): 20%; Activity (MDA-MB-231 [5]): 18.16%; viability at 1 µM (MDA-MB-231 [6]): 58.6%; Activity (MDA-MB-231 [7]): 12.8%; Activity (MDA-MB-231 [8]): 8.57% |
| CC1OC2(C=CC(=O)C=C2)N(c2nc(-c3ccc4ccccc4c3)nn2-c2ccccc2)C1=O (stereo not given) | 120 nM | 70 nM | 310 nM | – |
| O=C1C=CC2(C=C1)OCC(=O)N2c1nc(-c2ccc3ccccc3c2Br)nn1-c1ccccc1 | 290 nM | 50 nM | 100 nM | – |
| O=C1C=CC2(C=C1)OCC(=O)N2c1nc(-c2ccc3ccccc3c2)nn1-c1ccc2ccccc2c1 | 210 nM | 50 nM | 250 nM | – |
| COc1ccc(-n2nc(-c3ccc4ccccc4c3)nc2N2C(=O)C(C)OC23C=CC(=O)C=C3)cc1 (stereo not given) | 140 nM | 50 nM | 860 nM | – |
| COc1cccc2c1C(=O)c1c(O)c3c(c(O)c1C2=O)C[C@@](O)(C(=O)CO)C[C@@H]3O[C@H]1C[C@H](N)[C@H](O)[C@H](C)O1 [DOXORUBICIN] | – | – | – | Activity [9]: Non-Toxic; inhibition in vivo at 1 mg/kg (4T1 [10]): 45.1%; Activity (4T1 [11]): Active |
| O=C1C=CC2(C=C1)OCC(=O)N2c1nc(-c2cccc(Cl)c2)nn1-c1ccccc1 | 45.3 nM | 0.8 nM | 25.2 nM | IC50 (MCF7): 4.11 nM |
| O=C1C=CC2(C=C1)OCC(=O)N2c1nc(-c2ccc3ccccc3c2)nn1-c1ccc(Cl)cc1 | 720 nM | 70 nM | 400 nM | – |
| Cn1c(CCCC(=O)O)nc2cc(N(CCCl)CCCl)ccc21 [BENDAMUSTINE] | > 20000 nM | 13300 nM | – | – |
| O=C1C=CC2(C=C1)OCCN2c1nc(-c2ccc3ccccc3c2)nn1-c1ccccc1 | 370 nM | 230 nM | – | – |
| O=C1C=CC2(C=C1)OCC(=O)N2c1nc(-c2ccc3ccccc3c2)nn1-c1ccccc1 | 120 nM | 70 nM | 140 nM | – |
| O=C1C=CC2(C=C1)OCCN2c1nc(-c2cccc3ccccc23)nn1-c1ccccc1 | 150 nM | 110 nM | 430 nM | – |
| Cc1ccc(-n2nc(-c3cccc4ccccc34)nc2N2CCOC23C=CC(=O)C=C3)cc1 | 570 nM | 260 nM | 1520 nM | – |
| O=C1C=CC2(C=C1)OCC(=O)N2c1nc(-c2ccc3c(c2)Cc2ccccc2-3)nn1-c1ccccc1 | 110 nM | 70 nM | 150 nM | – |
| Cc1ccc(-n2nc(-c3ccc4ccccc4c3)nc2N2C(=O)COC23C=CC(=O)C=C3)cc1 | 150 nM | 30 nM | 110 nM | – |
| COc1ccc(-n2nc(-c3ccc4ccccc4c3)nc2N2C(=O)COC23C=CC(=O)C=C3)cc1 | 200 nM | 60 nM | 260 nM | – |
| O=C1C=CC2(C=C1)OCC(=O)N2c1nc(-c2ccc3c(c2)Cc2ccccc2-3)nn1-c1ccc(C(F)(F)F)cc1 | 130 nM | 80 nM | 180 nM | – |
| Cc1ccc(-n2nc(-c3ccc4ccccc4c3)nc2N2CCOC23C=CC(=O)C=C3)cc1 | 520 nM | 160 nM | 2000 nM | – |
| Cc1ccccc1-n1nc(-c2cccc3ccccc23)nc1N1C(=O)COC12C=CC(=O)C=C2 | 100 nM | 120 nM | 130 nM | – |
| Cc1ccc(-n2nc(-c3cccc4ccccc34)nc2N2C(=O)COC23C=CC(=O)C=C3)cc1 | 140 nM | 40 nM | – | – |
| O=C1C=CC2(C=C1)OCC(=O)N2c1nc(-c2ccc3ccccc3c2)nn1-c1ccc(C(F)(F)F)cc1 | 390 nM | 70 nM | 460 nM | – |
| CC1OC2(C=CC(=O)C=C2)N(c2nc(-c3ccc4ccccc4c3)nn2-c2ccc3ccccc3c2)C1=O (stereo not given) | 300 nM | 60 nM | – | – |
| O=C1C=CC2(C=C1)OCC(=O)N2c1nc(-c2ccc(F)c3ccccc23)nn1-c1ccccc1 | 200 nM | 80 nM | 320 nM | – |
| CC1OC2(C=CC(=O)C=C2)N(c2nc(-c3cccc4ccccc34)nn2-c2ccccc2)C1=O (stereo not given) | 110 nM | 100 nM | 180 nM | – |
